Results published in ChEMBL document CHEMBL1134845, “Syntheses and biological activities of a novel group of steroidal derived inhibitors for human Cdc25A protein phosphatase” (J Med Chem, 2001).
One block for each compound: values may come before it.

What was measured:
PC-3 = experiment: Growth inhibitory activity was determined against PC-3 cancer cell line of Prostate cancer; type: functional; conditions: Homo sapiens
Procedure, shortened: (§1)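 NCI 60 human tumour cell line screen run at the National Cancer Institute. Cell growth and viability read with the protein stain sulforhodamine B, which binds basic amino acids of cells left attached after washing. […] MG MID is the mean GI50 calculated over all panels.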

HT-29 = experiment: Growth inhibitory activity was determined against HT-29 cancer cell line colon cancer; type: functional, Homo sapiens; conditions: Homo sapiens, HT-29; procedure, shortened: as §1
OVCAR-3 = experiment: Growth inhibitory activity was determined against OVCAR-3 cancer cell line of Ovarian cancer; type: functional; conditions: Homo sapiens; procedure, shortened: as §1
SN12C = experiment: Growth inhibitory activity was determined against SN12C cancer cell line of renal cancer; type: functional; conditions: Homo sapiens; procedure, shortened: as §1
NCI-H23 = experiment: Growth inhibitory activity was determined against NCI-H23 cancer cell line of non-small cell lung cancer; type: functional, Homo sapiens; conditions: Homo sapiens, NCI-H23; procedure, shortened: as §1
NCI-H522 = experiment: Growth inhibitory activity was determined against NCI-H522 cancer cell line of non-small cell lung cancer; type: functional; conditions: Homo sapiens; procedure, shortened: as §1
OVCAR-8 = experiment: Growth inhibitory activity was determined against OVCAR-8 cancer cell line of Ovarian cancer; type: functional; conditions: Homo sapiens; procedure, shortened: as §1
LOX IMVI = experiment: Growth inhibitory activity was determined against LOX IMVI cancer cell line of melanoma; type: functional, Homo sapiens; conditions: Homo sapiens, LOX IMVI; procedure, shortened: as §1
NCI/ADR-RES = experiment: Growth inhibitory activity was determined against NCI/ADR-RES cancer cell line of Breast cancer; type: functional, Homo sapiens; conditions: Homo sapiens, NCI/ADR-RES; procedure, shortened: as §1
U-251 = experiment: Growth inhibitory activity was determined against U-251 cancer cell line of CNS cancer; type: functional; conditions: Homo sapiens; procedure, shortened: as §1
COLO 205 = experiment: Growth inhibitory activity was determined against COLO 205 cancer cell line colon cancer; type: functional, Homo sapiens; conditions: Homo sapiens, COLO 205; procedure, shortened: as §1
UO-31 = experiment: Growth inhibitory activity was determined against UO-31 cancer cell line of renal cancer; type: functional; conditions: Homo sapiens; procedure, shortened: as §1
SF-268 = experiment: Growth inhibitory activity was determined against SF-268 cancer cell line of CNS cancer; type: functional; conditions: Homo sapiens; procedure, shortened: as §1
A549 [1] = experiment: Growth inhibitory activity was determined against A549/ATCC cancer cell line of non-small cell lung cancer; type: functional, Homo sapiens; conditions: Homo sapiens, A549; procedure, shortened: as §1
786-0 = experiment: Growth inhibitory activity was determined against 786-0 cancer cell line of renal cancer; type: functional; conditions: Homo sapiens; procedure, shortened: as §1
[2] = biological target: T1, M-phase inducer phosphatase 1 (Homo sapiens, UniProt P30304); experiment: Inhibitory activity tested against cell division cycle 25A (assay using p-nitro phenyl phosphate (pNPP) as substrate)
T1 sequence (P30304 whole entry): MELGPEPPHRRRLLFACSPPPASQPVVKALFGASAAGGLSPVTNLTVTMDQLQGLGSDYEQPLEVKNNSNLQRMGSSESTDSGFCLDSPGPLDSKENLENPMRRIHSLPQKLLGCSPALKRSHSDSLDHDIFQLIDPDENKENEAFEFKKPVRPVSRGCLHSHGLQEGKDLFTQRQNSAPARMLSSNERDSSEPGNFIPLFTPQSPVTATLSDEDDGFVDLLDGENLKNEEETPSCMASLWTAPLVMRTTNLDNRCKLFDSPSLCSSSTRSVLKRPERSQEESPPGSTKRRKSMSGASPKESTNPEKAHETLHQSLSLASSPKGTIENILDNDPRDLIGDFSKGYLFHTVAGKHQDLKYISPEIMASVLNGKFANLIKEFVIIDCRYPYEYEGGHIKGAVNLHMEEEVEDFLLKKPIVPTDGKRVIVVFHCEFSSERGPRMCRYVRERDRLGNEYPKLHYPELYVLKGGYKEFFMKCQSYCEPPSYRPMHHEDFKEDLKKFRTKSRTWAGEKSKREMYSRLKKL

A549 [3] = experiment: Inhibitory activity against A549 human adenocarcinoma; type: functional, cell-based
Procedure, shortened: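 Soft agar clonogenic assay of anchorage-independent growth, using HT-29 colon and A549 lung adenocarcinoma cells. The value is the compound concentration that cut colony number to 50% of control.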

[4] = biological target: T1, M-phase inducer phosphatase 1; experiment: Inhibitory activity tested against cell division cycle 25A (assay using fluorescein diphosphate (FDP) as substrate)
Procedure, shortened: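 Recombinant human GST-Cdc25A fusion protein, each batch calibrated so that FDP was dephosphorylated linearly over 20 min. Fluorescein diphosphate was the substrate. Reactions ran 15 min at 25 °C in the dark and were stopped with sodium orthovanadate. IC50 came from at least two independent runs, each in triplicate.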

SK-MEL-5 = experiment: Growth inhibitory activity was determined against SK-MEL-5 cancer cell line of melanoma; type: functional, Homo sapiens; conditions: Homo sapiens, SK-MEL-5; procedure, shortened: as §1
SF-539 = experiment: Growth inhibitory activity was determined against SF-539 cancer cell line of CNS cancer; type: functional; conditions: Homo sapiens; procedure, shortened: as §1
[5] = biological target: T2, Receptor-type tyrosine-protein phosphatase C (Homo sapiens, UniProt P08575); experiment: Inhibitory activity tested against Human CD45 Phosphatase (assay using p-nitrophenyl phosphate (pNPP) as substrate)
T2 sequence (P08575 whole entry): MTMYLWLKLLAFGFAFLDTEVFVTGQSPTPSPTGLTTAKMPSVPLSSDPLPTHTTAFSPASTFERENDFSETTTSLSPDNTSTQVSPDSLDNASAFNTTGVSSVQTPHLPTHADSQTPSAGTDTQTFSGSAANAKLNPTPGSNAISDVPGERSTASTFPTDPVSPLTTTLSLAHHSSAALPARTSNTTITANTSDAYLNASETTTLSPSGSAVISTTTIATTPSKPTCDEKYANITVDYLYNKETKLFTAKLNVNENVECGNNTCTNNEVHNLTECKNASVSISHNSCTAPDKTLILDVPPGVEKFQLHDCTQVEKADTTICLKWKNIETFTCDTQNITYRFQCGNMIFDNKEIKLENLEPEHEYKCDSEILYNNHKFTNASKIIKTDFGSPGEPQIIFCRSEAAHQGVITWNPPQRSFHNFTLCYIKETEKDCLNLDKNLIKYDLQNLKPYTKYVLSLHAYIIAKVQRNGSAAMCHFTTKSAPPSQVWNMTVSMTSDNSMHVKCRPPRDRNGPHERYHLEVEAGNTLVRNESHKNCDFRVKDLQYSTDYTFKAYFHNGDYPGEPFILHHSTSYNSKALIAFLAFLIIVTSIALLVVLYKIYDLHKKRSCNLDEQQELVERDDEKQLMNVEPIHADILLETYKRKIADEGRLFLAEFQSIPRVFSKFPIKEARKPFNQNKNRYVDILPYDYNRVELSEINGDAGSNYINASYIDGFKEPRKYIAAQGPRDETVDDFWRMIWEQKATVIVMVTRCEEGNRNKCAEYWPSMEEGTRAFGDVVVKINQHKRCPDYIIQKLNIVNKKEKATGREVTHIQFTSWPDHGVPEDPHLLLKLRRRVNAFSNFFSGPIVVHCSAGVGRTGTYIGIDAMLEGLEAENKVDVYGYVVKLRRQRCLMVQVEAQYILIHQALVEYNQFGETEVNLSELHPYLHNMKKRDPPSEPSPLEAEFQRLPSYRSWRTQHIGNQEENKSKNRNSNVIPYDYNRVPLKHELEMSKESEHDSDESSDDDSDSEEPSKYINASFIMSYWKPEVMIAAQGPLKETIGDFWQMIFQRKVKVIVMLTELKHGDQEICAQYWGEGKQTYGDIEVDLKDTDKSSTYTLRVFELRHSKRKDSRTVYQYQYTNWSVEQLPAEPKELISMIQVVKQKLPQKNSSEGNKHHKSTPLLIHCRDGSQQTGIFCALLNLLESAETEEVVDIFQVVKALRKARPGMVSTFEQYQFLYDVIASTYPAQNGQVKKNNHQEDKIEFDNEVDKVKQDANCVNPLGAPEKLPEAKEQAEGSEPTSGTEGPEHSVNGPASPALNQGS

BT-549 (Homo sapiens) = experiment: Growth inhibitory activity was determined against BT-549 cancer cell line of Breast cancer; conditions: Homo sapiens, BT-549
T47D = experiment: Growth inhibitory activity was determined against T-47D cancer cell line of Breast cancer; type: functional, Homo sapiens; conditions: Homo sapiens, T47D; procedure, shortened: as §1
[6] = biological target: T1, M-phase inducer phosphatase 1; experiment: Inhibitory activity tested against cell division cycle 25A (assay using p-nitrophenyl phosphate (pNPP) as substrate)
[7] = Inhibitory activity against PSPTase
Procedure, shortened: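 Human GST-Cdc25A fusion protein, with each batch calibrated for linear dephosphorylation of fluorescein diphosphate over 20 min. Run 15 min at 25 °C in the dark and stopped with sodium orthovanadate. Fluorescein monophosphate read at ex 485/em 530 nm. IC50 from at least two independent determinations, each in triplicate; variation from the mean within ±20%.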

- GI50 (PC-3): 9.73 µM
- GI50 (HT-29): 4.85 µM
- GI50 (OVCAR-3): 13.3 µM
- GI50 (NCI-H23): 14.8 µM
- GI50 (NCI-H522): 0.89 µM
- GI50 (OVCAR-8): 8.72 µM
- GI50 (U-251): 9.49 µM
- GI50 (COLO 205): 8.49 µM
- GI50 (A549 [1]): 15 µM
- GI50 (786-0): 7.54 µM
- IC50 [2]: > 100 µM
- IC50 (A549 [3]): 7.2 µM
- IC50 [4]: 29 µM
- GI50 (SK-MEL-5): 4.57 µM
- IC50 [5]: > 100 µM
- GI50 (BT-549 (Homo sapiens)): > 25 µM
- GI50 (T47D): 8.35 µM
SMILES: CC(C)CCCC(C)[C@H]1CC[C@H]2[C@@H]3CC(=O)O[C@](C)(CC/C=C\C#N)[C@H]3CC[C@]12C (stereo not given in full)
- GI50 (SN12C): 5.08 µM
- GI50 (LOX IMVI): 5.15 µM
- GI50 (NCI/ADR-RES): > 25 µM
- GI50 (UO-31): 0.39 µM
- GI50 (SF-268): 3.19 µM
- GI50 (SF-539): > 25 µM

- IC50 [6]: 7.8 µM
SMILES: CC1=CC[C@H]2C(C)(C)CCC[C@]2(C)[C@H]1C(C)[C@H](OS(=O)(=O)O)[C@H](C)CCCc1ccoc1 (stereo not given in full)

SMILES: C=C1[C@@H](O)[C@@H]2O[C@]3(CC[C@H](/C=C/[C@@H](C)[C@@H]4CC(C)=C[C@@]5(O[C@H](C[C@@](C)(O)C(=O)O)CC[C@H]5O)O4)O3)CC[C@H]2O[C@@H]1[C@@H](O)C[C@H](C)[C@H]1O[C@@]2(CCCCO2)CC[C@H]1C [OKADAIC ACID]
- IC50 [7]: 0.049 µM
